In the library only some 2.4% were active in any assay of this set; here they are far more common.
Env fusion inh = HIV envelope-mediated fusion inhibition. HeLa-JRFL Env/CEM21 cell fusion, luciferase. AID 651610. inhibition, % at 12.3 µM. 1.1% of 360,000 active;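 active = mean replicate inhibition score of at least 50 and every replicate individually at or above 50; inconclusive = only one of the two criteria met; inactive = mean below 50 and not all replicates reaching 50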;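 note: 0% = plate neutral controls and 100% = maraviroc near 300 nM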
GSIS activator = primary screen for activators of insulin secretion dependent on glucose, INS-1E cells, GLuc reporter luminescence; INS-1E GLuc reporter insulin secretion, 2-3 h; activation, % at 16.6 µM; 0.61% of 370,000 active; AID 743287;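 active = lowest replicate activation of at least 40%, so every replicate reaches that level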;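 note: 0% = median of neutral control wells and 100% = median of IBMX positive control wells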
miR-122 sensor = inhibitors of miR-122 in Huh7 cells | AID 602342 | activation (reporter increase), % at 12.5 µM | Huh7 miR-122 Renilla luciferase sensor, 48 h; neutral wells = 0, positive control = 100 | 0.3% of 340,000 active;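 active = mean replicate activation score at least 90 and every replicate individually at or above 90; inconclusive = only one of the two criteria met; inactive = neither criterion met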;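 note: higher luciferase means less miR-122 activity so hits act as miR-122 inhibitors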
Cneo AK release = causes C. neoformans cell lysis. adenylate kinase release luminescence, 4 h; normalised: neutral wells 0, clomiphene wells 100. 0.2% of 360,000 active. lysis activity, % at 15 µM;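 active = mean lysis activity across replicates of at least 80%, whatever share of replicates individually reach that level; inactive = mean lysis activity below 80%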
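Material – log-phase Cryptococcus neoformans yeast cells · Input – 5 × 10^6 yeast cells/mL · Medium – fresh YPD growth medium · Doses – single compound concentration per well · Timing – static 4 h at 37 °C with compound, 1 h detection · Detection – adenylate kinase release luminescence · Read-out – signal increase indicating cell lysis · Control set – Clomiphene as positive lysis control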
dFosB act-1 = enhances mouse delta FosB homodimer DNA binding. P13346. activation, % at 25 µM. purified delta FosB, TAMRA-CDK5 oligo fluorescence polarization; percent of positive-control signal above neutral wells. 0.99% of 340,000 active. AID 493131;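 active = mean activation above about 17%, with every replicate also reaching it, limit read from the data, passing the limit was not always enough; inconclusive = only one of the two conditions met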
Target sequence (P13346 whole entry, looked up): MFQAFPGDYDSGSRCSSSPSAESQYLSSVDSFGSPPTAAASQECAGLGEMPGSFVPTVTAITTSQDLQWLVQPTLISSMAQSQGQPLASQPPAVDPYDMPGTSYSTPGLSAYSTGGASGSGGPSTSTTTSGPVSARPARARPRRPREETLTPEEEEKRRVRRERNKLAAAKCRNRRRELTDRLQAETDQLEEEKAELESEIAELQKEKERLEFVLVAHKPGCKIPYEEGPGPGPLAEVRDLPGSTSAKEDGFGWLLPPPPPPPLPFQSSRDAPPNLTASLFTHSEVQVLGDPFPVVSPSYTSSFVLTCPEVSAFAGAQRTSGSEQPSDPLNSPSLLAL
Rtt109 HAT inh = C. albicans Rtt109 histone acetyltransferase inhibition. Q5AAJ8. purified Rtt109/Vps75, ThioGlo CoA-SH fluorescence, 4 h. inhibition, % at 34.9 µM. 0.16% of 330,000 active;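 active = inhibition of at least 50% in every replicate; inconclusive = best replicate reaches 50% inhibition but some replicates fall short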
dFosB act-2 = enhances mouse delta FosB homodimer binding to DNA. purified delta FosB, TAMRA-CDK5 oligo fluorescence polarization; normalised: neutral wells 0, positive control 100. shares compounds with dFosB act-1. activation, % at 24.9 µM. AID 588690. 2,400 tested, under 10 active;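 active = highest replicate activation at or above 34% and every replicate reaching that threshold; inconclusive = meets only one of the two criteria; inactive = meets neither criterion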;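 note: higher polarization means more probe DNA bound by delta FosB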
Numbers without * were called inactive; ? = inconclusive; / = no result given; [ ] = another dose, or the depositor's remark.

SMILES	Env fusion inh	GSIS activator	miR-122 sensor	Cneo AK release	dFosB act-1	Rtt109 HAT inh	dFosB act-2
O=C(Nc1ccc(-c2nc3ccccc3[nH]2)cc1)c1ccc(N2C(=O)CCC2=O)cc1	-2	-5	/	/	25*	-4	3
C[C@H]1CN([C@@H](C)CO)S(=O)(=O)c2ccc(-c3cncnc3)cc2O[C@@H]1CN(C)C(=O)C1CCCCC1	-20[16.7 µM]	1	/	56	/	/	/
Cc1ccccc1-c1cnc2c(c1)C(=O)N([C@H](C)CO)C[C@@H](C)[C@@H](CN(C)C(=O)c1ccncc1)O2	6[16.7 µM]	4	1[16.7 µM]	-1	/	/	/
O=C(COC(=O)CNC(=O)c1sc2ccccc2c1Cl)Nc1c(Cl)cc(Cl)cc1Cl	-1	1	15	6	40*	-10	8
CCC(=O)N1[C@H](CO)[C@@H](c2ccccc2)C12CN(C(=O)c1cnccn1)C2	/	4	/	/	/	/	/
CCCCn1c(N)c(N(CC(C)C)C(=O)C2CCN(S(=O)(=O)c3ccc(OCC)cc3)CC2)c(=O)[nH]c1=O	-22	19	-4	2	19*	6	4
Nc1c(N(CCC2=CCCCC2)C(=O)COc2ccc(F)cc2Cl)c(=O)[nH]c(=O)n1Cc1ccccc1	/	-45	-4	-1	29*	3	1
COC(=O)[C@H](CC(C)C)NS(=O)(=O)c1ccccc1	2	8	-2	0	7	1	/
CC(=O)c1ccc(NS(=O)(=O)c2ccc(N/C=C/C(=O)c3ccc(F)cc3)cc2)cc1	-15	-5	/	/	44*	0	3
Cc1ccc(NC(=O)CN2C(=O)N/C(=C/c3ccc4c(c3)OCCO4)C2=O)cc1	4	3	-3	0	48*	10	-6
CCOC(=O)c1ccc(NC(=O)CSc2nc(=O)n3cccc(C)c3n2)cc1	27	-8	-7	0	29*	14	3
COc1ccc(C(=O)Nn2c(SCC(=O)N3CCC(C)CC3)nc3ccccc3c2=O)cc1	15	/	-16	-5	29*	12	3
COc1ccc(/C=C2/SC(=O)N(CC(=O)NCCC(C)C)C2=O)cc1OC	24	/	-4	/	17*	-108	5
O=C(Nc1nc2c(Cl)ccc(Cl)c2s1)C1CC1	0	1	1	-1	28*	-6	0
C[C@H]1CN([C@@H](C)CO)C(=O)Cc2cc(NC(=O)CCC(F)(F)F)ccc2O[C@@H]1CN(C)Cc1ccc(Oc2ccccc2)cc1	-6[16.7 µM]	-23	7[16.7 µM]	0	/	/	/
O=C(Nc1nc2c(s1)CN(Cc1ccccc1)CC2)C1CCCC1	-8	6	3	/	24*	-6	1
COc1ccc2c3c([nH]c2c1)[C@@H](CO)N(C(=O)c1ccccn1)CC31CN(C(=O)C2CCCCC2)C1	/	35	/	/	/	/	/
O=C1CC(=C(c2ccccc2)c2ccccc2)C(=O)N1CCCN1CCN(c2cccc(Cl)c2)CC1	/	/	/	4	-4	3	/
O=S(=O)(c1ccc2c(c1)OCO2)N1CCN(c2nnnn2-c2ccccc2)CC1	30	/	-3	7	25*	11	1
C=CCOc1ccc(/C=C/C(=O)OCC(=O)N2CCN(S(=O)(=O)c3ccc(C)cc3C)CC2)cc1	/	-3	0	0	5	-2	/
CC(=O)Nc1ccc(Nc2cc(C)nc3c(-c4ccc(Cl)cc4)cnn23)cc1	-50	-38	-19	/	18*	-10	-7
COc1cccc(/C=N/NC(=O)CN(C2=NS(=O)(=O)c3ccccc32)c2ccccc2)c1	8	-3	/	/	22*	-1	0
COc1ccc(NS(=O)(=O)c2cc(NC(=O)c3ccccc3)ccc2N2CCOCC2)cc1	-4	-18	6	0	-6	-1	/
COc1ccc(S(=O)(=O)N(C)C[C@H]2OCCCC[C@H](C)Oc3ccc(NC(=O)c4ccccc4)cc3C(=O)N([C@H](C)CO)C[C@H]2C)cc1	-10[16.7 µM]	12	1[16.7 µM]	-4	/	/	/
Cn1cnc(S(=O)(=O)N[C@@H]2CC[C@@H](CC(=O)N3CCN(c4ccccc4)CC3)O[C@@H]2CO)c1	15[16.7 µM]	7	-17[16.7 µM]	2	/	/	/
SMILES	Env fusion inh	GSIS activator	miR-122 sensor	Cneo AK release	dFosB act-1	Rtt109 HAT inh	dFosB act-2
C[C@@H]1CN([C@@H](C)CO)C(=O)c2cccc(NC(=O)C3CCOCC3)c2O[C@H]1CN(C)C	/	18	-3[16.7 µM]	-3	/	/	/
CCOc1ccc(NS(=O)(=O)c2ccc(C(=O)N(C)CC(=O)Nc3ccc(OC)cc3)cc2)cc1	5	-6	/	/	-4	13	/
COc1ccccc1NS(=O)(=O)c1cc(NC(=O)c2ccc(NC(C)=O)cc2)ccc1N1CCOCC1	-6	-15	/	-1	10	9	/
Cc1ccnc(NC(=O)c2cccc(NC(=O)c3ccc(Cl)c(Cl)c3)c2)c1	-5	5	-4	-1	48*	2	-2
O=C(CCS(=O)(=O)Cc1ccccc1F)NCc1ccccc1Cl	3	-6	-9	3	18*	-1	-2
C[C@@H]1CN([C@@H](C)CO)C(=O)c2c(c3ccccc3n2C)-c2ccccc2CO[C@@H]1CN(C)C(=O)c1cc(Cl)cc(Cl)c1	/	-9	/	/	/	/	/
Cc1ccc(S(=O)(=O)N2CCN(C(=O)COC(=O)/C=C/c3ccc([N+](=O)[O-])cc3)CC2)c(C)c1	5	25	/	-1	24*	-7	-3
CCN(CC)S(=O)(=O)c1ccc(/C=C/C(=O)OCC(=O)Nc2ccc(S(N)(=O)=O)cc2)cc1	-16	4	/	/	116*	-21	6
CCN(CC)Cc1ccccc1CNC(=O)c1cccc(S(=O)(=O)Nc2ccc3c(c2)OCO3)c1	/	/	/	-2	-5	6	/
COc1ccc(-c2nc(C#N)c(NCC3CCCO3)o2)cc1 (configuration not stated)	/	/	4	1	-7	-4	/
CN1C(=O)c2cc(NS(C)(=O)=O)ccc2OC[C@@H]2O[C@@H](CC(=O)NC3CCCCC3)CC[C@H]21	-6[16.7 µM]	9	/	-2	/	/	/
COc1ccc(Br)cc1CNC(=O)CN1C(=O)C(c2ccccc2)Oc2cccnc21 (configuration not stated)	20	-11	6	-3	27*	7	1
NC(=O)NC(=O)COC(=O)c1sc2ccccc2c1Cl	11	28	/	/	43*	-3	7
Cc1cc(OCC(=O)NC(C)C)cc(C)c1Br	/	5	/	/	-7	3	/
Cc1ccc2c(c1)nnn2C1CCN(S(=O)(=O)c2ccc(C(=O)O)cc2)CC1	-1	11	/	/	-5	-4	/
CN(C)C(=O)c1ccc(-c2ccc([C@H]3[C@H]4CN(C(=O)C5CCCC5)CC(=O)N4[C@H]3CO)cc2)cc1	/	-1	/	/	/	/	/
O=C(NNC(=O)c1ccc(NC(=O)c2ccccc2)cc1)c1ccccc1	8	14	-8	/	18*	-1	2
